Hsp70 activator: transcriptional activators of Hsp70 | HeLa Hsp70 promoter luciferase reporter, luminescence; scaled: vehicle 0, proteasome-inhibitor control 100% | activation, % at 10 µM | actives 0.04% (n = 200,000);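 active = activation above the mean across all tested compounds plus 3 SD, cutoff set per campaign, cut at about 5.5% in these data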;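 also: 100% = MG132 at 30 µM as the positive control and 0% = DMSO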
HSF1 inhib: HSF1 inhibition. NIH3T3-HGL HSE-luciferase, MG132-induced, luminescence 8 h; hits give low values. activity change, negative = inhibition, % at 7.5 µM (by protocol). actives 0.77% (n = 300,000). AID 2098;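 active = more than half of replicate wells show activity change below -50%, luminescence cut by over half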;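 also: luciferase reports HSF-1 transcriptional activity via heat shock element; 0% = median of DMSO wells and -100% = zero luminescence signal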
Rad51 HR inh: blocks human Rad51 in homologous recombination; hRad51 DNA strand exchange, fluorescence dequenching; AID 1385; inhibition, % at 10 µM; actives 0.085% (n = 200,000); Q06609;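 active = inhibition above 40% at the single screening dose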;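 also: 0% = DMSO control wells and 100% = blanks with heterologous ssDNA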
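Read-out basis: percent inhibition relative to plate controls and blanks / Assay system: human Rad51 nucleoprotein filaments preassembled on unlabelled ssDNA / Timing: filaments 15 min 37 °C, then compound 30 min / Control set: per-plate controls and blanks / Technique: fluorescence dequenching at 485/520 nm / Compound: 10 µM final, single point / Also added: Fluorescein- and BHQ1-tagged 47-mer duplex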
HSF-1 act: increases HSF-1 driven luciferase reporter signal | actives 1.7% (n = 300,000) | NIH3T3-HGL HSF-1 luciferase reporter, MG132, 8 h; 100% = twice DMSO control signal | activation, % at 9 µM;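 active = mean replicate activation of at least 50% with a set share of replicates each reaching 50%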;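 also: 0% = median of the neutral control wells and 100% = twice that signal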
MDM2 E3 inh: blocks human Mdm2 ubiquitin ligase activity | Q00987 | cell-based MDM2 ubiquitination luciferase reporter, 2 h; 0 = plate control, 100 = twice control, blank-subtracted | signal enhancement, % at 5 µM | actives 0.11% (n = 210,000) | AID 1230;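 active = signal enhancement of 30% or more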;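 also: luminescence tracks abundance of the self-degrading MDM2-luciferase fusion protein; higher signal means inhibition of MDM2 E3 ligase activity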
Target sequence (Q00987 whole entry, looked up, the tested form may be a part): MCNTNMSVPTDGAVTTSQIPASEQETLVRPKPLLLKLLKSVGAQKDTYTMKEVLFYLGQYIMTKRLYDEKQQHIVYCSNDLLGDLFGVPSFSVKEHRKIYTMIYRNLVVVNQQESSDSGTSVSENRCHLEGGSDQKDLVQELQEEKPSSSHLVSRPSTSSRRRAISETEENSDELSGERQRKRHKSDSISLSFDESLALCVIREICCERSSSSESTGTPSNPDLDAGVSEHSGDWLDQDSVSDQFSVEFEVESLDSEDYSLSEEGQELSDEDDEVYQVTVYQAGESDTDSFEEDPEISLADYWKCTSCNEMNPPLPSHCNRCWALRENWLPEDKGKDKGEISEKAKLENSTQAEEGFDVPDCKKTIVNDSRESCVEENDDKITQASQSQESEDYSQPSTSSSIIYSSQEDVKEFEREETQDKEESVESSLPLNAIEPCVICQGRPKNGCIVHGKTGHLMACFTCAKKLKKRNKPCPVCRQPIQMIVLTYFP
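system = mammalian cells stably expressing self-ubiquitinating, self-degrading MDM2 E3–luciferase fusion | quantity = 2000 cells per well seeded | incubation = 4 h cell settling then 2 h compound exposure, 37 °C | signal = SteadyLite luminescence, 15 min reagent step | benchmarks = plate control and blank wells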
HSV augment: HSV replication enhancement; HSV replication augmentation in cells, fold increase; maximum fold increase; actives 0.005% (n = 220,000); in the data active = maximum fold increase above about 1.5; tested in PC3 cells
Numbers without * were called inactive; i = inactive; ? = inconclusive; . = not tested or not shown. A selection: hits, their analogues and other compounds. The true share with any hit is near 2.6%.

SMILES	Hsp70 activator	HSF1 inhib	Rad51 HR inh	HSF-1 act	MDM2 E3 inh	HSV augment
C=CCn1c(-c2ccc3ncccc3c2)n[nH]c1=S	.	-2	11	2	-9	i
CCS(=O)(=O)c1nc2ccccc2n1Cc1ccccn1	0	-8	-5	8	-7	i
COc1ccc(C(C(=O)NC(C)(C)C)N(C(=O)CCC(=O)Nc2cc(C)on2)c2ccc(C)c(C)c2)cc1 (stereo not drawn)	.	6	.	1	.	.
Cc1nn2cc(-c3ccc(Cl)cc3)cnc2c1Cl	0	24	-4	35	-24	i
CC(C)c1ccc2nc(SCC(=O)NCC3CCCO3)c(C#N)cc2c1 (stereo not drawn)	.	3	.	-14	.	.
COc1ccc(NC(=O)c2csc(Cc3ccc(Cl)cc3)n2)cc1	0	22	-8	37	-24	i
CC(C)Oc1ccc(N2C(=O)c3ccccc3C2=O)cc1	0	8	2	58*	-9	i
CCN1C(=NCCc2cccs2)N[C@@H](c2cccs2)C(C(=O)OC)=C1C	.	-60*	.	-69	.	.
O=C(CSc1c2c(nc3cc(Cl)ccc13)CCCC2)NCc1ccco1	0	48	3	?	-15	i
Cc1ccc(NC(=O)c2ccccc2O)cc1	0	41	-9	82*	8	i
Cc1cc(C)c(C)c(S(=O)(=O)NCc2ccco2)c1C	0	46	5	78*	-10	i
O=S(=O)(NCc1ccccn1)c1ccc2ccccc2c1	.	38	.	72*	.	.
COc1cc(Br)cc(/C=C/c2ccc3cccc(O)c3n2)c1O	.	63	.	85*	.	.
Cc1ccc(/C=C(\C#N)C(=O)N2CCCC2)c(C)c1	0	-4	-41	-1	-9	i
Cc1ccsc1C1Nc2ccc3ncccc3c2C2=C1C(=O)CCC2 (stereo not drawn)	0	11	-10	18	34*	i
CC(C)(C)NC(=O)c1ccc2c3c(cccc13)CC2	0	48	15	101*	-7	i
Cc1cc(C)cc(OC(=O)CS(=O)c2ccc(C(F)(F)F)cc2[N+](=O)[O-])c1 (stereo not drawn)	0	125	1	171*	.	i
Cc1nc(S(=O)(=O)c2ccc(Cl)cc2)c(NCc2ccccc2)o1	0	21	-1	64*	-7	i
Cc1cc(O)c(C2=Nc3ccccc3SC(c3ccc(Cl)cc3)C2)c(=O)o1 (stereo not drawn)	0	-54*	26	-63	-12	i
Cc1ccc(-c2nc3ccccc3s2)cc1NC(=S)NC(=O)/C=C/c1ccco1	0	46	.	65*	2	i
Cc1ccc(C)c(NC(=O)C2=CCN(S(=O)(=O)c3ccc(F)cc3)CC2)c1	0	7	.	29	.	.
c1ccc(SCc2cc(-c3ccccc3)no2)cc1	0	46	30	67*	-1	i
CCC(=O)NCc1c(C)c(C)n(Cc2ccccc2)c1-n1cccc1	0	-2	-12	3	-8	i
CCc1ccc(OC(C)C(=O)N(Cc2ccco2)C2CCS(=O)(=O)C2)cc1 (stereo not drawn)	.	-83*	.	-86	.	.
C/C(CC(=O)Nc1ccc(F)cc1F)=N\NC(=O)C(=O)N1CCCCC1	.	17	.	29	.	.
SMILES	Hsp70 activator	HSF1 inhib	Rad51 HR inh	HSF-1 act	MDM2 E3 inh	HSV augment
CCn1c(SCC(=O)Nc2cc(C)on2)nnc1-c1cccc(C)c1	.	-3	.	-8	.	.
CCCCCCc1ccc(N2C[C@H](Cc3ccccc3)[C@@H](CC(=O)Nc3ccccc3)C2=O)cc1	.	-1	.	9	.	.
CCc1ccc(C(c2c(C)nn(-c3ccccc3)c2N)c2c(C)nn(-c3ccccc3)c2N)cc1	0	13	35	10	-6	i
CCn1c(O)c(/C=C2\C=Nc3ccccc32)sc1=O	0	25	4	74*	-3	i
CCCCN(C(=O)COC(=O)COc1c(C)cc(C)cc1C)c1c(N)n(CCC)c(=O)[nH]c1=O	.	-69*	.	-75	.	.
COc1ccc(S(=O)(=O)NCC(=O)N(CC(=O)NCC2CCCO2)Cc2ccccc2)cc1 (stereo not drawn)	.	-3	.	2	.	.
CC(C)(C)c1nn(-c2ccccc2)c2[nH]c(=O)c(CNc3ccc4c(c3)OCCO4)cc12	-1	-65*	0	-67	-5	i
COc1ccc(CN2C(=O)c3ccc(C(=O)O)cc3C2=O)cc1	.	-2	.	1	.	.
CN(C)c1ccc(C(=O)n2nnc3ccccc32)cc1	0	43	7	56*	-9	i
CC(C)c1ccc(N(CC(=O)NCc2cccnc2)S(=O)(=O)c2ccccc2)cc1	.	11	.	14	.	.
COc1c(CC=C(C)C)cc(C2CC(=O)c3c(O)cc(O)cc3O2)cc1CC=C(C)C (stereo not drawn)	.	-91*	-4	-91	-39	i
CN(CC(=O)Nc1ccc(OC(F)(F)F)cc1)C(=O)Cc1c(Cl)cccc1Cl	.	-3	.	19	.	.
Cc1ccc(OCc2ccc(C(=O)N3CCCC3)o2)cc1C	.	46	.	61*	.	.
O=[N+]([O-])c1ccc(CSc2nc3ccccc3[nH]2)cc1	0	67	-3	121*	-7	i
O=C(COC(=O)c1ccc(Br)o1)NCC1CCCO1 (stereo not drawn)	0	-11	1	-21	-9	i
COc1ccc(C2=NN(C(=O)c3ccco3)C(c3ccco3)C2)cc1OC (stereo not drawn)	.	32	.	62*	.	.
O=C(O)/C=C/c1ccc([N+](=O)[O-])o1	0	8	0	-3	-13	i
COc1cc(/C=N/NC(=O)c2cc(C)oc2C)ccc1O	0	-61*	8	-70	-20	i
COc1ccc(S(=O)(=O)N2CCCCCC2)cc1C(=O)OCC(=O)NC(N)=O	0	-1	1	-18	-12	i
O=C(COC(=O)C1CCN(S(=O)(=O)c2cccc3cccnc23)CC1)c1ccc([N+](=O)[O-])cc1	0	61	.	107*	5	i
CCOc1ccc(S(=O)(=O)N2CCCCC2)cc1NC(=O)CN1C(=O)NC(C)(c2ccc(C)cc2)C1=O (stereo not drawn)	.	31	.	47	.	.
Cc1cccc(-n2cc(CN3CCN(Cc4nccn4C)CC3)c(-c3cccc(F)c3)n2)c1	0	28	.	65*	-14	i
CC1CCN(CCOc2ccc(OCc3ccccc3)cc2)CC1	0	4	.	16	2	i
Cc1ccc(C(c2nnnn2C2CCCC2)N2CCc3ccccc32)cc1 (stereo not drawn)	0	16	13	59*	-2	i
CCOC(=O)C1(CC2CCCCO2)CCN(C(=O)NCc2ccccc2)CC1 (stereo not drawn)	0	7	19	-2	-7	i
CC1(C)CC(=O)C(C(c2cccnc2)C2C(=O)CC(C)(C)CC2=O)C(=O)C1	0	-90*	-2	-92	-6	i
C(=N\Nc1nc2ccccc2[nH]1)/c1ccc2c(c1)OCO2	0	444	-6	492*	-10	i
Fc1ccc(-c2cn3ccccc3n2)cc1	.	28	.	60*	.	.

From PubChem
